In publication PMC4165341 (ACS nano, 2011):

Key:
[1] = target: T1, mOR256-17, His-tagged, nanotube device (Mus musculus, UniProt P23275); assay: carbon nanotube transistor current change; format: binding; settings: odorant vapor in N2, 50% RH, concentration not given
T1 sequence (P23275 1-312): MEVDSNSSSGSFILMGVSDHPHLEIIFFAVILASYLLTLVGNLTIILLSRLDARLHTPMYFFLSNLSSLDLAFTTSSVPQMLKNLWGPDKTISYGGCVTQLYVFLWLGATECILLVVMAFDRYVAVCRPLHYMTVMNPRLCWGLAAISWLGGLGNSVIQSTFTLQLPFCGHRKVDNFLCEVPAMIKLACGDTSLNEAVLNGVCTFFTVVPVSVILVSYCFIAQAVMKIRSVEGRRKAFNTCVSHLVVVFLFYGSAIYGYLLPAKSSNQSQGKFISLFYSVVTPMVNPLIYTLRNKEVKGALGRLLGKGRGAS

[2] = target: T2, mOR174-9 (mOR-EG), His-tagged, nanotube device (Mus musculus, UniProt Q920P2); assay: carbon nanotube transistor current change; format: binding; settings: digitonin micelle device; eugenol vapor in N2, 50% RH (2 ppm in Figure 2)
T2 sequence (Q920P2 1-313): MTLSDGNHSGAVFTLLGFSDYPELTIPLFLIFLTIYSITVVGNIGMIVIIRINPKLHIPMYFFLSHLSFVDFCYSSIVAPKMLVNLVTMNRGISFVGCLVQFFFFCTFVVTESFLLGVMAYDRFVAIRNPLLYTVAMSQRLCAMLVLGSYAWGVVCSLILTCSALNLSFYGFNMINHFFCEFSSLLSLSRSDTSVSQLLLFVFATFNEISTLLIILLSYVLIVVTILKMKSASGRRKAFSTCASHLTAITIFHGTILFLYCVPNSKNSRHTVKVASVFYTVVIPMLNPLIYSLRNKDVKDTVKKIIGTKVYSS
Procedure, shortened: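 Receptor solubilised from crude plasma membranes in 6.76 mM digitonin, captured on Ni-magnetic beads (1 h, 4 °C), eluted in 4.88 mM digitonin/acetate pH 4.0, readjusted to pH 8.0, used immediately. Back-gated nanotube transistors (on/off >1000) treated with 11.3 mM NTA-NH2 (2 h), then 11.3 mM NiCl2; receptor deposited 30 min, room temperature. Current recorded under computer-controlled humidity, temperature and vapor flow.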

mOR 256-17 / nanodisc nanotube [1]: +33.6±8.3% | mOR 174-9 / micelle nanotube [2]: +20.9±4.6%
Structure (SMILES): C=CCc1ccc(O)c(OC)c1 [eugenol]
